# According to ChEMBL document CHEMBL1136847, “Syntheses and potential anti-prostate cancer activities of ionone-based chalcones” (Bioorg Med Chem Lett, 2009):
# The source made the active and inactive calls. The rule behind the calls is not given here.
# Tests used:
# PC-3 = experiment: Cytotoxicity against androgen-independent human PC3 cells after 72 hrs by MTT assay; type: functional, cell-based; conditions: for IC50: PC-3, 72 h
# Method in brief: (§1)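 Cells seeded at 6000–7000 per well in RPMI 1640 with 10% FBS, penicillin and streptomycin, left overnight, then exposed to a range of concentrations from DMSO stock (final DMSO 0.5%) for 72 h. MTT added for a further 2 h and formazan from viable cells read. IC50 taken from survival curves, 50% inhibition relative to 0.5% DMSO control; top concentration 150 µM.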
# CWR22R = experiment: Cytotoxicity against human 22Rv1 cells with H874Y AR mutant after 72 hrs by MTT assay; type: functional, cell-based; conditions: 22Rv1, 72 h; method in brief: as §1
# LNCaP = experiment: Cytotoxicity against androgen-dependent human LNCAP cells with T877A AR mutant after 72 hrs by MTT assay; type: functional, cell-based; method in brief: as §1
# [1] = Cytotoxicity against androgen-dependent human MDA PCa 2b cells with T877A/L701H AR mutant after 72 hrs by MTT assay; type: functional, cell-based
# Method in brief: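 Seeded at 6000–7000 cells per well in BRFF-HPC1 medium with 20% FBS, incubated overnight, then treated with serial concentrations diluted from DMSO stock (final DMSO 0.5%) for 72 h. Viability by MTT, 2 h with reagent, formazan measured. IC50 from survival curves as 50% inhibition versus 0.5% DMSO vehicle; maximum concentration tested 150 µM.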
# [2] = Cytotoxicity against androgen-independent human C4-2B cells with T877A mutant after 72 hrs by MTT assay; type: functional, cell-based; conditions: LNCaP C4-2B; method in brief: as §1
# [3] = Cytotoxicity against human RWPE1 cells after 72 hrs by MTT assay; type: cell-based; conditions: RWPE-1, 72 h
# Method in brief: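 Non-tumorigenic prostate epithelial line plated at 6000–7000 cells per well in keratinocyte serum-free medium with 0.05 mg/mL bovine pituitary extract and 5 ng/mL EGF; overnight attachment, then compounds at various concentrations in 0.5% final DMSO for 72 h. MTT 2 h, formazan read; IC50 from survival curves versus DMSO control.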
SMILES,IC50 (PC-3) [µM],IC50 (CWR22R) [µM],IC50 (LNCaP) [µM],IC50 [1] [µM],IC50 [2] [µM],Activity (PC-3),IC50 [3] [µM]
CC1=C(/C=C/C(=O)/C=C/c2cccc(C)c2)C(C)(C)CCC1O (centres undefined),6.2,4.4,4.1,19,,,
CC1=C(/C=C/C(=O)/C=C/c2cccc(F)c2)C(C)(C)CCC1,18.7,,12.9,,,,
CC1=C(/C=C/C(=O)/C=C/c2ccc(O)c([N+](=O)[O-])c2)C(C)(C)CCC1,> 50,,26.8,,,,
CC1=CCCC(C)(C)C1/C=C/C(=O)/C=C/c1cccc([N+](=O)[O-])c1 (centres undefined),2.9,4.7,3.3,5.9,4,,
CC1=C(/C=C/C(=O)/C=C/c2ccccc2C(F)(F)F)C(C)(C)CCC1O (centres undefined),3.7,2.3,2.9,2.9,,,
CC1=C(/C=C/C(=O)/C=C/c2ccc([N+](=O)[O-])cc2)C(C)(C)CCC1O (centres undefined),15,4.1,4.2,,,,
CC1=C(/C=C/C(=O)/C=C/c2ccc(C(F)(F)F)cc2F)C(C)(C)CCC1O (centres undefined),4.6,3.8,2.6,,,,
CC1=CCCC(C)(C)C1/C=C/C(=O)/C=C/c1ccccc1F (centres undefined),4.8,9.4,1.6,8.3,6,,
CCOC(OCC)c1cccc(/C=C/C(=O)/C=C/C2=C(C)C(O)CCC2(C)C)c1 (centres undefined),4.7,,1.8,,,,
CC(=O)/C=C/C1C(C)=CCCC1(C)C (stereo not drawn) [ALPHA-IONONE],,,151,,,inactive,
CC1=C(/C=C/C(=O)/C=C/c2ccccc2)C(C)(C)CCC1O (centres undefined),15.5,8,5.8,12.6,1.8,,
COc1ccc(/C=C/C(=O)/C=C/C2=C(C)CCCC2(C)C)cc1OC,42,,9.5,,,,
CC1=CCCC(C)(C)C1/C=C/C(=O)/C=C/c1ccccc1C(F)(F)F (centres undefined),19,18.4,22.6,,11.7,,
CC1=CCCC(C)(C)C1/C=C/C(=O)/C=C/c1ccc(C(F)(F)F)cc1 (centres undefined),7.9,3.3,4.7,7,5.2,,
CC1=C(/C=C/C(=O)/C=C/c2cccc([N+](=O)[O-])c2)C(C)(C)CCC1O (centres undefined),5.8,1.9,2,6,,,1.9
COc1cc(/C=C/C(=O)/C=C/C2=C(C)CCCC2(C)C)ccc1O,21.3,,9.5,,,,
CC1=C(/C=C/C(=O)/C=C/c2cccc(C#N)c2)C(C)(C)CCC1O (centres undefined),7.2,2.2,1.8,,,,1.9
CC1=C(/C=C/C(=O)/C=C/c2cccc(C(F)(F)F)c2F)C(C)(C)CCC1O (centres undefined),2.1,,1.1,,,,
CC1=C(/C=C/C(=O)/C=C/c2ccc(F)cc2)C(C)(C)CCC1O (centres undefined),6.2,7.5,3.9,,4,,
CC1=CCCC(C)(C)C1/C=C/C(=O)/C=C/c1cccc(C(F)(F)F)c1 (centres undefined),5.2,2.9,1,4.4,4.4,,
CC1=C(/C=C/C(=O)/C=C/c2ccc(C(F)(F)F)cc2)C(C)(C)CCC1,12,,9.1,,,,
CC1=C(/C=C/C(=O)/C=C/c2cccc(C)c2)C(C)(C)CCC1,35,,17.8,,,,

SMILES,IC50 (PC-3) [µM],IC50 (CWR22R) [µM],IC50 (LNCaP) [µM],IC50 [1] [µM],IC50 [2] [µM],Activity (PC-3),IC50 [3] [µM]
CC1=C(/C=C/C(=O)/C=C/c2cc(C(F)(F)F)cc(C(F)(F)F)c2)C(C)(C)CCC1O (centres undefined),7,2.2,2.1,3.5,,,
CC1=C(/C=C/C(=O)/C=C/c2ccc(C(F)(F)F)cc2)C(C)(C)CCC1O (centres undefined),10.2,3.2,3,9.3,,,
CC1=C(/C=C/C(=O)/C=C/c2cc(F)cc(C(F)(F)F)c2)C(C)(C)CCC1O (centres undefined),3,2.4,1.1,,,,
CC1=C(/C=C/C(=O)/C=C/c2cccc(F)c2)C(C)(C)CCC1O (centres undefined),16,5.6,4.4,,,,
CC1=C(/C=C/C(=O)/C=C/c2cccc([N+](=O)[O-])c2)C(C)(C)CCC1,10,,2.7,,,,
COc1ccc(/C=C/C(=O)/C=C/C2=C(C)CCCC2(C)C)cc1O,37.4,,9.9,,,,
CCOc1ccc(/C=C/C(=O)/C=C/C2=C(C)CCCC2(C)C)cc1OCC,> 50,,8.2,,,,
CC1=C(/C=C/C(=O)/C=C/c2ccccc2F)C(C)(C)CCC1,22.1,,10.7,,,,
CC1=C(/C=C/C(=O)/C=C/c2ccc(-c3ccccc3)cc2)C(C)(C)CCC1,47.8,,14.8,,,,
CC1=C(/C=C/C(=O)/C=C/c2cc(C(F)(F)F)ccc2F)C(C)(C)CCC1O (centres undefined),3.6,2,1.7,,,,
COc1cccc(/C=C/C(=O)/C=C/C2=C(C)C(O)CCC2(C)C)c1 (centres undefined),6.5,,4.9,,,,
CC1=CCCC(C)(C)C1/C=C/C(=O)/C=C/c1cccc(C)c1 (centres undefined),5.9,15.2,12.2,,6.2,,
CC1=CCCC(C)(C)C1/C=C/C(=O)/C=C/c1cc(C(F)(F)F)ccc1F (centres undefined),3.1,3.5,1.7,3,4.7,,
CC1=C(/C=C/C(=O)/C=C/c2ccc(F)cc2)C(C)(C)CCC1,25.8,,7.3,,,,
CC1=C(/C=C/C(=O)/C=C/c2cccc(C(F)(F)F)c2)C(C)(C)CCC1,7.7,,2.8,,,,
CC1=C(/C=C/C(=O)/C=C/c2cc([N+](=O)[O-])ccc2Cl)C(C)(C)CCC1,18.9,,4.2,,,,
CC1=C(/C=C/C(=O)/C=C/c2cc(C(F)(F)F)ccc2C(F)(F)F)C(C)(C)CCC1O (centres undefined),1.9,,3.2,4,,,
CC1=C(/C=C/C(=O)/C=C/c2ccc(F)c(C(F)(F)F)c2)C(C)(C)CCC1O (centres undefined),7.3,3.2,2.2,10,7.3,,
CC1=C(/C=C/C(=O)/C=C/c2cc(C(F)(F)F)cc(C(F)(F)F)c2)C(C)(C)CCC1,7.2,,8.7,,,,
CC1=C(/C=C/C(=O)/C=C/c2ccccc2F)C(C)(C)CCC1O (centres undefined),10.4,3.3,2.9,,,,
CC1=C(/C=C/C(=O)/C=C/c2c(F)cccc2C(F)(F)F)C(C)(C)CCC1O (centres undefined),8.8,8.9,4.9,,,,
